Experimental data: ChEMBL document CHEMBL3853361 (ACS Med Chem Lett, 2016)
Each block holds one compound with its values, some of them ahead of it. The source made the active and inactive calls. No cut-off for these calls is given here.

How the values were obtained:
[1] = Antiproliferative activity against human SK-MEL-28 cells harboring BRAF V600E mutant assessed as concentration required for total growth inhibition measured after 48 hrs resazurin assay; type: functional; details: SK-MEL-28, 48 h
Outline: (§1)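 SKMEL28 melanoma cells (BRAF V600E-dependent) exposed to a range of compound concentrations, no UV; growth measured after 48 h incubation. Dose–response curves give GI50, TGI (concentration giving total growth inhibition) and LC50; n = 4, error bars standard deviation.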

SK-MEL-28 [2] = assay: Growth inhibition of human SK-MEL-28 cells harboring BRAF V600E mutant preincubated for 1 hr followed by irradiation of 1.13 kW/m2 UV-light for 5 mins measured after 48 hrs resazurin assay; type: functional, cell-based
Outline: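 SKMEL28 cells incubated 1 h with compound, then irradiated at 365 nm (1.13 kW/m2) for 5 min; growth measured 48 h after compound addition. GI50, TGI and LC50 taken from dose–response curves; n = 4, standard deviation shown.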

[3] = Photostability of the compound in DMSO assessed as photolysis at 200 uM measured after irradiation of 1130 W/m2 UV-light for 15 mins by HPLC analysis; type: physicochemical; details: 0.25 h
[4] = biological target: Serine/threonine-protein kinase B-raf (Homo sapiens, UniProt P15056, V600E); assay: Inhibition of recombinant human N-terminal GST-6His tagged BRAF V600E mutant (417 to 766 residues) expressed in baculovirus infected Sf9 cells preincubated with substrate followed by protein and ATP addition measured after 60 mins by scintillation counter method
[5] = Drug uptake in nucleus of human SK-MEL-28 cells at 100 uM by DAPI-staining based fluorescence microscopic analysis; type: ADME, cell-based; details: sk-mel-28, 100 µM
Outline: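 SKMEL28 cells incubated with compound at 100 µM and imaged for green autofluorescence by fluorescence microscopy at 60×. Nuclei counterstained with 1 µg/mL DAPI.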

[6] = Drug level in human SK-MEL-28 cells treated with dabrafenib at 100 uM followed by UV-light irradiation by DAPI-staining based fluorescence microscopic analysis; type: ADME, cell-based; details: sk-mel-28, 100 µM
Outline: (§2)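 Fluorescence microscopy of SKMEL28 cells seeded in wells. Cells incubated with parent drug, then exposed to rising doses of 365 nm UV; green autofluorescence of the photoproduct imaged at 10× per well. Nuclei counterstained with 1 µg/mL DAPI. Controls: cells without compound given the highest UV dose.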

[7] = Drug level in DMEM treated with dabrafenib at 200 uM measured after irradiation of 226 W/m2 UV-light for 5 mins by HPLC analysis; type: physicochemical
[8] = Drug level in DMEM treated with dabrafenib at 200 uM measured after irradiation of 1130 W/m2 UV-light for 15 mins by HPLC analysis; type: physicochemical; details: 0.25 h
Outline: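 Parent drug dissolved in DMEM cell culture medium, irradiated at 1130 W/m2, then analysed by HPLC. Peak areas converted to concentrations with calibration curves (n = 4).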

[9] = Drug level in DPBS treated with dabrafenib at 200 uM measured after irradiation of 1130 W/m2 UV-light for 15 mins by HPLC analysis; type: physicochemical; details: 0.25 h
[10] = Drug level assessed as compound formation in DMSO using 200 uM dabrafenib measured after daylight exposure for 1 day by HPLC analysis; type: physicochemical; details: 24 h
[11] = Drug level assessed as compound formation in DMEM using 200 uM dabrafenib measured after daylight exposure for 1 day by HPLC analysis; type: physicochemical; details: 24 h
SK-MEL-28 [12] = assay: Cytotoxicity against human SK-MEL-28 cells harboring BRAF V600E mutant at >30000 nM measured after 48 hrs by resazurin assay
SK-MEL-28 [13] = assay: Cytostatic activity in human SK-MEL-28 cells harboring BRAF V600E mutant at 10 and 30000 nM measured after 48 hrs resazurin assay
[14] = Photostability of the compound in DMSO at 200 uM measured after irradiation of 226 W/m2 UV-light for 5 mins by HPLC analysis; type: physicochemical
[15] = Half life of the compound in DMSO at 200 uM measured after irradiation of 226 W/m2 UV-light for 5 mins by HPLC analysis; type: physicochemical; details: DMSO solution under UV irradiation
[16] = Half life of the compound in DPBS at 200 uM measured after irradiation of 1130 W/m2 UV-light for 15 mins by HPLC analysis; type: physicochemical; details: DPBS solution under UV irradiation
[17] = Half life of the compound in DMSO at 200 uM measured after irradiation of 1130 W/m2 UV-light for 15 mins by HPLC analysis; type: physicochemical; details: DMSO solution under UV irradiation
[18] = Photostability of the compound in DMSO at 200 uM measured after daylight exposure for 1 day by HPLC analysis; type: physicochemical; details: 24 h
[19] = Photostability of the compound in DMEM at 200 and 1100 uM measured after daylight exposure for 1 day by HPLC analysis; type: physicochemical; details: 24 h
[20] = Stability of the compound in DMEM assessed as thermal decomposition at 200 uM incubated in dark for 1 day by HPLC analysis; type: physicochemical; details: 24 h
[21] = Stability of the compound in DMSO assessed as thermal decomposition at 200 uM incubated in dark for 1 day by HPLC analysis; type: physicochemical; details: 24 h
SK-MEL-28 [22] = assay: Cytostatic activity in human SK-MEL-28 cells harboring BRAF V600E mutant at 1 and 30 uM measured after 48 hrs resazurin assay; type: functional, cell-based
SK-MEL-28 [23] = assay: Growth inhibition of human SK-MEL-28 cells harboring BRAF V600E mutant measured after 48 hrs resazurin assay; type: functional, cell-based; outline: as §1
[24] = Drug metabolism in human SK-MEL-28 cells assessed as photo-induced N-(5-amino-2-tert-butyl)-11-fluorbenzol[f]thiazol-[4,5-h]-quinazolin-10-yl)-2,6-difluorbenzolsulfonamide formation at 100 uM followed by UV-light irradiation by DAPI-staining based fluorescence microscopic analysis; type: ADME, cell-based; details: sk-mel-28, 100 µM; outline: as §2
[25] = Half life of the compound in DMSO at 200 uM measured after irradiation of 1130 W/m2 W/m2 UV-light for 5 mins by HPLC analysis; type: physicochemical; details: DMSO solution under UV irradiation

Sequence of Serine/threonine-protein kinase B-raf (P15056 2-766 V600E limits assumed): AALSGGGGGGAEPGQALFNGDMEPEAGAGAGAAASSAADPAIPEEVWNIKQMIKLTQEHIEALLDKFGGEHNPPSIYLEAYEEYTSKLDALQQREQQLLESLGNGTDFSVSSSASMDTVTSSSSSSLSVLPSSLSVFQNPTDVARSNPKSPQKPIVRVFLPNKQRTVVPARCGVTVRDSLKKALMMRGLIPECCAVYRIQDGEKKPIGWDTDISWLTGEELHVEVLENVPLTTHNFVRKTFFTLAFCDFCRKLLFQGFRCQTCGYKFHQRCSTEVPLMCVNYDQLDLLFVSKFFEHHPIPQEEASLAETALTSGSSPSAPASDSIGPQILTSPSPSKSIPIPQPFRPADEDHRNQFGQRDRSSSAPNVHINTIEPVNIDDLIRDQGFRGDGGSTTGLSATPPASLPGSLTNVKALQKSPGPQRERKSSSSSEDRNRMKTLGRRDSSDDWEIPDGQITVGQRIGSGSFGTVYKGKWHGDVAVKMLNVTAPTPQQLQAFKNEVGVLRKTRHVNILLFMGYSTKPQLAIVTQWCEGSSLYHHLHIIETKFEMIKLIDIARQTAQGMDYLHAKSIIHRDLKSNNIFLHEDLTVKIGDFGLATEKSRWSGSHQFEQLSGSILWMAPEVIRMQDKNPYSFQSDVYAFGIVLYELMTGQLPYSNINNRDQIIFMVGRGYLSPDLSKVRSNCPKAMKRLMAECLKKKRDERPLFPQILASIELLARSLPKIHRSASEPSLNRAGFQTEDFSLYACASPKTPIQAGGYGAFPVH

Compound: CCCS(=O)(=O)Nc1ccc(F)c(C(=O)c2c[nH]c3ncc(-c4ccc(Cl)cc4)cc23)c1F [VEMURAFENIB]
TGI [1]: 2 µM
growth inhibition (GI) (SK-MEL-28 [2]): Active

Compound: CC(C)(C)c1nc2c(s1)c1nc(N)ncc1c1ccc(NS(=O)(=O)c3c(F)cccc3F)c(F)c12
Stability [3]: Unstable
IC50 [4]: 0.28 µM
TGI [1]: 8.9 µM
growth inhibition (GI) (SK-MEL-28 [2]): Active
Drug uptake [5]: Active
Drug metabolism [6]: Metabolite_Detected
Drug metabolism [7]: Metabolite_Detected
Drug metabolism [8]: Metabolite_Detected
Drug metabolism [9]: Metabolite_Detected
Drug metabolism [10]: Metabolite_Detected
Drug metabolism [11]: Metabolite_Detected
Activity (SK-MEL-28 [12]): Active
Activity (SK-MEL-28 [13]): Active

Stability [14]: Unstable
half-life at 200 µM [15]: 65 s
half-life at 200 µM [16]: 145 s
half-life at 200 µM [17]: 19.5 s
Stability [18]: Unstable
Stability [19]: Unstable
Stability [20]: Stable
Stability [21]: Stable
Drug metabolism [24]: Metabolite_Detected
half-life at 200 µM [25]: 19.5 s
Compound: CC(C)(C)c1nc(-c2cccc(NS(=O)(=O)c3c(F)cccc3F)c2F)c(-c2ccnc(N)n2)s1 [DABRAFENIB]
Activity (SK-MEL-28 [22]): Active
growth inhibition (GI) (SK-MEL-28 [23]): Active
growth inhibition (GI) (SK-MEL-28 [2]): Active
